T1: Squalene synthase (Homo sapiens, UniProt P37268)
T1 sequence (P37268 whole entry): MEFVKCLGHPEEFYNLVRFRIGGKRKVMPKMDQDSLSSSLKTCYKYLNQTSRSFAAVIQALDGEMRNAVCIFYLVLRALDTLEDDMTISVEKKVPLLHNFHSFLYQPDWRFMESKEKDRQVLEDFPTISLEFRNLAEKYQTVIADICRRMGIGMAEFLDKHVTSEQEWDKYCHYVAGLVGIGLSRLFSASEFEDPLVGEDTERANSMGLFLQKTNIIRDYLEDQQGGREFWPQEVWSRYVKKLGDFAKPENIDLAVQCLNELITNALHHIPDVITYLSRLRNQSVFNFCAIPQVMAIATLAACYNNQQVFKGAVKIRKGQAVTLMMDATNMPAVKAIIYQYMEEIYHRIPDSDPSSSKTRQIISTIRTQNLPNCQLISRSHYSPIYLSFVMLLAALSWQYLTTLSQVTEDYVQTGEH


How the values were obtained:
[1] = Selectivity index, ratio of IC50 for rat L6 cells over IC50 for intracellular Trypanosoma cruzi amastigotes; type: functional
[2] = Selectivity index, ratio of IC50 for human recombinant squalene synthase over IC50 for Trypanosoma cruzi squalene synthase
Outline: (§1)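 T. cruzi enzyme was purified TcSQS24/36; human SQS was E. coli extract expressing pHSS16. Stopped with NaOH, squalene carrier added, TLC in toluene-ethyl acetate 9:1, squalene zone counted by scintillation. Index = human IC50 / T. cruzi IC50.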

Squalene synthase = target: T1, Squalene synthase; test: Inhibition of human recombinant squalene synthase
Outline: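 The enzyme source was extracts of E. coli expressing truncated human SQS. Activity was measured as [3H]FPP-to-squalene conversion at 0.5 μM FPP and 0.25 mM NADPH in pH 7.4 MOPS-NaOH with MgCl2, CHAPS, Tween 80 and DTT, for 5 min at 37°C. Reactions were stopped with NaOH, squalene was separated by silica TLC (toluene-ethyl acetate 9:1) and counted by scintillation, and IC50 was curve-fitted.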

[3] = Inhibition of Trypanosoma cruzi recombinant squalene synthase
Outline: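 The enzyme was purified His-tagged T. cruzi SQS expressed in E. coli, truncated by 24 N-terminal and 36 C-terminal residues. Activity was measured as [3H]FPP-to-[3H]squalene conversion in pH 7.4 MOPS-NaOH with 20 mM MgCl2, 5 mM CHAPS, 1% Tween 80, 10 mM DTT, 0.25 mM NADPH and 0.5 μM FPP, 5 min at 37°C. Reactions were stopped with NaOH, squalene was separated by silica TLC and counted by scintillation, and IC50 was curve-fitted.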

Trypanosoma cruzi [4] = test: Antitrypanosomal activity against intracellular Trypanosoma cruzi amastigotes in rat L6 cells; type: functional, organism-based
Outline: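 L6 rat myoblasts were seeded at 2,000 cells/well in RPMI 1640 with 10% FBS and 2 mM L-glutamine. After 24 h, 5,000 Tulahuen C2C4 trypomastigotes expressing lacZ were added with twofold serial drug dilutions. Plates were incubated 4 days at 37°C in 5% CO2. CPRG/Nonidet was then added, and colour was read at 540 nm after 2–4 h. IC50 came from the sigmoidal inhibition curve.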

L6 = test: Growth inhibition of rat L6 cells; type: cell-based
Trypanosoma cruzi [5] = test: Activity of Trypanosoma cruzi microsomal or mitochondrial squalene synthase
Trypanosoma cruzi [6] = test: Activity of Trypanosoma cruzi glycosomal squalene synthase
Trypanosoma cruzi [7] = test: Activity of Trypanosoma cruzi truncated squalene synthase 24/36
Outline: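 Purified N-His-tagged TcSQS24/36 (E. coli, IMAC then MonoQ) in 50 mM MOPS-NaOH pH 7.4, 20 mM MgCl2, 5 mM CHAPS, 1% Tween 80, 10 mM DTT, 0.025 mg/ml BSA. [3H]FPP to [3H]squalene, 5 min at 37°C. FPP Km: 1–20 μM FPP with 2 mM NADPH. NADPH Km: 5–400 μM NADPH with 20 μM FPP. Nonlinear hyperbolic fits.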

Saccharomyces cerevisiae = test: Activity of Saccharomyces cerevisiae C-terminal truncated squalene synthase
Leishmania mexicana [8] = test: Activity of Leishmania mexicana microsomal or mitochondrial squalene synthase
Leishmania mexicana [9] = test: Activity of Leishmania mexicana glycosomal squalene synthase
Homo sapiens = organism: Homo sapiens; test: Activity of human double-truncated squalene synthase; outline: as §1
[10] = substrate: CC(C)=CCC/C(C)=C/CC/C(C)=C/COP(=O)(O)OP(=O)(O)O; test: (§2) Activity of human full length squalene synthase expressed in baculovirus
[11] = substrate: NC(=O)c1ccc[n+]([C@@H]2O[C@H](COP(=O)([O-])OP(=O)(O)OC[C@H]3O[C@@H](n4cnc5c(N)ncnc54)[C@H](OP(=O)(O)O)[C@@H]3O)[C@@H](O)[C@H]2O)c1; test: as §2

| Molecule | Ratio IC50 [1] | Ratio IC50 [2] | IC50 (Squalene synthase) | IC50 [3] | IC50 (Trypanosoma cruzi [4]) | IC50 (L6) | other results |
| --- | --- | --- | --- | --- | --- | --- | --- |
| CCOC(=O)c1ccc(C2=CN3CCC2CC3)cc1 | 17 | 140 | 7000 nM | 50 nM | – | – | – |
| CO[C@H]1CN(c2ccc(C#C[C@@]3(O)CN4CCC3CC4)c(Cc3ccccc3)n2)C[C@H]1O | – | 1.8 | 1.5 nM | 0.84 nM | 8 nM | – | – |
| O[C@]1(C#Cc2cccc(OCc3ccccc3)c2)CN2CCC1CC2 | 4.7 | > 13 | > 20000 nM | 1500 nM | 9600 nM | 45000 nM | – |
| NC(=O)c1ccc[n+]([C@@H]2O[C@H](COP(=O)([O-])OP(=O)(O)OC[C@H]3O[C@@H](n4cnc5c(N)ncnc54)[C@H](OP(=O)(O)O)[C@@H]3O)[C@@H](O)[C@H]2O)c1 | – | – | – | – | – | – | Km (Trypanosoma cruzi [5]): 33 µM; Vmax (Trypanosoma cruzi [5]): 0.76 nmol/min/mg; Km (Trypanosoma cruzi [6]): 40 µM; Vmax (Trypanosoma cruzi [6]): 0.43 nmol/min/mg; Km (Trypanosoma cruzi [7]): 23.3 µM; Vmax (Trypanosoma cruzi [7]): 1850 nmol/min/mg; Km (Saccharomyces cerevisiae): 530 µM; Km (Leishmania mexicana [8]): 57 µM; Vmax (Leishmania mexicana [8]): 0.84 nmol/min/mg; Km (Leishmania mexicana [9]): 62 µM; Vmax (Leishmania mexicana [9]): 0.58 nmol/min/mg |
| COCCCOc1ccc(C#C[C@@]2(O)CN3CCC2CC3)c(Cc2ccccc2)n1 | – | 1.7 | 6 nM | 3.52 nM | 11 nM | – | – |
| C(#Cc1ccc(OCc2ccccc2)cc1)C1=CN2CCC1CC2 | 15 | 0.3 | 250 nM | 830 nM | 3100 nM | 47200 nM | – |
| C1=C(Cc2ccc(-c3ccccc3)cc2)C2CCN1CC2 | 4.4 | > 27 | > 20000 nM | 730 nM | 4700 nM | 20500 nM | – |
| CC(C)=CCC/C(C)=C/CC/C(C)=C/COP(=O)(O)OP(=O)(O)O | – | – | – | – | – | – | Km (Trypanosoma cruzi [5]): 2.3 µM; Vmax (Trypanosoma cruzi [5]): 1.18 nmol/min/mg; Km (Homo sapiens): 2.8 µM; Km (Trypanosoma cruzi [6]): 2.8 µM; Vmax (Trypanosoma cruzi [6]): 0.97 nmol/min/mg; Km (Trypanosoma cruzi [7]): 5.25 µM; Vmax (Trypanosoma cruzi [7]): 1430 nmol/min/mg; Km (Saccharomyces cerevisiae): 2.5 µM; Km (Leishmania mexicana [8]): 2.8 µM; Vmax (Leishmania mexicana [8]): 0.98 nmol/min/mg; Km (Leishmania mexicana [9]): 3.2 µM; Vmax (Leishmania mexicana [9]): 0.75 nmol/min/mg |
| Squalene synthase (Homo sapiens), P37268 (protein) MEFVKCLGHPEEFYNLVRFRIGGKRKVMPKMDQDSLSSSLKTCYKYLNQTSRSFAAVIQALDGEMRNAVCIFYLVLRALDTLEDDMTISVEKKVPLLHNFHSFLYQPDWRFMESKEKDRQVLEDFPTISLEFRNLAEKYQTVIADICRRMGIGMAEFLDKHVTSEQEWDKYCHYVAGLVGIGLSRLFSASEFEDPLVGEDTERANSMGLFLQKTNIIRDYLEDQQGGREFWPQEVWSRYVKKLGDFAKPENIDLAVQCLNELITNALHHIPDVITYLSRLRNQSVFNFCAIPQVMAIATLAACYNNQQVFKGAVKIRKGQAVTLMMDATNMPAVKAIIYQYMEEIYHRIPDSDPSSSKTRQIISTIRTQNLPNCQLISRSHYSPIYLSFVMLLAALSWQYLTTLSQVTEDYVQTGEH | – | – | – | – | – | – | Km [10]: 2.3 µM; Vmax [10]: 4800 nmol/min/mg; Km [11]: 430 µM; Vmax [11]: 3800 nmol/min/mg |

From ChEMBL document CHEMBL1145517, “Kinetic characterization of squalene synthase from Trypanosoma cruzi: selective inhibition by quinuclidine derivatives” (Antimicrob Agents Chemother, 2007)
